In ChEMBL document CHEMBL5104115, “Design, synthesis of novel triptolide-glucose conjugates targeting glucose Transporter-1 and their selective antitumor effect” (Eur J Med Chem, 2022):
The source made the active and inactive calls. The calls are words filed in the database; no cut-off is given here.

Assays:
NCI-H460 [1] = experiment: Induction of apoptosis in human NCI-H460 cells assessed as late apoptotic cells at 0.1 uM measured after 48 hrs by Annexin V-FITC/PI staining method (reference value: 8.57%); format: functional
NCI-H460 [2] = experiment: Induction of apoptosis in human NCI-H460 cells assessed as late apoptotic cells at 0.01 uM measured after 48 hrs by Annexin V-FITC/PI staining method (reference value: 8.57%); format: functional
NCI-H460 [3] = experiment: Induction of apoptosis in human NCI-H460 cells assessed as necrotic cells at 0.01 uM measured after 48 hrs by Annexin V-FITC/PI staining method (reference value: 1.59%); format: functional
[4] = Toxicity in BALB/c nude mouse xenografted with human NCI-H1975 cells assessed as reduction of cytoplasmic vacuoles at 0.2 mg/kg administered ip, qd for 2 weeks; conditions: in vivo, 336 h
NCI-H1975 [5] = experiment: Cytotoxicity against human NCI-H1975 cells incubated for 72 hrs by MTT assay; format: functional, cell-based; conditions: NCI-H1975, 72 h
Summary of the method: (§1)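 Cells seeded at 4000/well, incubated overnight, then exposed to a range of concentrations, or DMSO vehicle, for 72 h. MTT (5 mg/mL solution) added for 4 h and formazan dissolved in DMSO. Absorbance read at 570 nm, and IC50 derived from the curves. Tumor lines were grown in RPMI 1640; HUVEC, HaCaT and LO2 were grown in DMEM, each with 10% FBS at 37 °C and 5% CO2.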

[6] = Octanol-water partition coefficient, logD of the compound in PBS at pH 7.4 by liquid chromatography based mass spectrometric analysis; format: physicochemical
Summary of the method: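 Shake-flask method: 3.0 mg compound dissolved in PBS-saturated n-octanol and rotated 24 h at room temperature. The octanol phase was then mixed with octanol-saturated PBS, rotated another 24 h and centrifuged. Both phases quantified by LC-MS against a standard curve, and log P = log(C octanol/C water).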

HT-29 = experiment: Cytotoxicity against human HT-29 cells incubated for 72 hrs by MTT assay; format: functional, cell-based; conditions: HT-29, 72 h; summary of the method: as §1
[7] = Toxicity in BALB/c nude mouse xenografted with human NCI-H1975 cells assessed as degeneration of inter tube connective tissue at 0.2 mg/kg administered ip, qd for 2 weeks; conditions: in vivo, 336 h
[8] = Toxicity in BALB/c nude mouse xenografted with human NCI-H1975 cells assessed as morphological change in lung at 0.2 mg/kg administered ip, qd for 2 weeks; conditions: in vivo, 336 h
NCI-H460 [9] = experiment: Induction of apoptosis in human NCI-H460 cells assessed as viable cells at 1 uM measured after 48 hrs by Annexin V-FITC/PI staining method (reference value: 86.4%); format: functional; conditions: read-out: Activity
NCI-H460 [10] = experiment: Induction of apoptosis in human NCI-H460 cells assessed as necrotic cells at 1 uM measured after 48 hrs by Annexin V-FITC/PI staining method (reference value: 1.59%); format: functional
[11] = Toxicity in BALB/c nude mouse xenografted with human NCI-H1975 cells assessed as reduction of cytoplasmic nuclei at 0.2 mg/kg administered ip, qd for 2 weeks; conditions: in vivo, 336 h
NCI-H460 [12] = experiment: Induction of apoptosis in human NCI-H460 cells assessed as late apoptotic cells at 1 uM measured after 48 hrs by Annexin V-FITC/PI staining method (reference value: 8.57%); format: functional
NCI-H460 [13] = experiment: Cytotoxicity against human NCI-H460 cells incubated for 72 hrs by MTT assay; format: functional, cell-based; conditions: NCI-H460, 72 h; summary of the method: as §1
[14] = Toxicity in BALB/c nude mouse xenografted with human NCI-H1975 cells assessed as morphological change in kidney at 0.2 mg/kg administered ip, qd for 2 weeks; conditions: in vivo, 336 h
HCT-116 = experiment: Cytotoxicity against human HCT-116 cells incubated for 72 hrs by MTT assay; format: functional, cell-based; conditions: HCT-116, 72 h; summary of the method: as §1
NCI-H460 [15] = experiment: Down regulation of RNA polymerase II in human NCI-H460 cells measured after 48 hrs by Western blotting analysis; format: functional, cell-based
Summary of the method: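 NCI-H460 cells treated for 48 h, harvested by trypsinization and lysed on ice in NP-40 buffer (50 mmol/L Tris pH 8.0, 150 mmol/L NaCl, 1% NP-40). Protein quantified by BCA and resolved by SDS-PAGE. Blots probed for RNA Pol II (1:1000), with GAPDH as loading control, and detected by chemiluminescence.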

NCI-H460 [16] = experiment: Induction of apoptosis in human NCI-H460 cells assessed as necrotic cells at 0.1 uM measured after 48 hrs by Annexin V-FITC/PI staining method (reference value: 1.59%); format: functional
NCI-H460 [17] = experiment: Induction of apoptosis in human NCI-H460 cells assessed as early apoptotic cells at 0.1 uM measured after 48 hrs by Annexin V-FITC/PI staining method (reference value: 3.46%); format: functional
NCI-H460 [18] = experiment: Induction of apoptosis in human NCI-H460 cells assessed as early apoptotic cells at 1 uM measured after 48 hrs by Annexin V-FITC/PI staining method (reference value: 3.46%); format: functional
SW-620 = experiment: Cytotoxicity against human SW-620 cells incubated for 72 hrs by MTT assay; format: functional, cell-based; conditions: SW-620, 72 h; summary of the method: as §1
[19] = Toxicity in BALB/c nude mouse xenografted with human NCI-H1975 cells assessed as morphological change in liver at 0.2 mg/kg administered ip, qd for 2 weeks; conditions: in vivo, 336 h
NCI-H1975 [20] = experiment: Antitumor activity against human NCI-H1975 cells xenografted in BALB/c nude mouse assessed as tumor growth inhibition at 0.2 mg/kg, ip, qd for 2 weeks relative to control; conditions: NCI-H1975, 336 h, read-out: TGI
NCI-H460 [21] = experiment: Induction of apoptosis in human NCI-H460 cells assessed as viable cells at 0.01 uM measured after 48 hrs by Annexin V-FITC/PI staining method (reference value: 86.4%); format: functional; conditions: read-out: Activity
NCI-H460 [22] = experiment: Induction of apoptosis in human NCI-H460 cells assessed as viable cells at 0.1 uM measured after 48 hrs by Annexin V-FITC/PI staining method (reference value: 86.4%); format: functional; conditions: read-out: Activity
NCI-H460 [23] = experiment: Induction of ROS accumulation in human NCI-H460 cells measured upto 100 nM after 42 to 48 hrs by DCFH-DA staining based flow cytometric analysis; format: functional, cell-based; conditions: time 42-48 hrs
Summary of the method: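 NCI-H460 cells exposed for 42 h or 48 h, then suspended in 1% BSA DPBS. DCFH-DA (from a 10 mM stock) added and incubated 30 min in the dark, followed by washing. DCF fluorescence taken from flow-cytometry histograms and expressed as percentage relative to untreated control.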

MDA-MB-231 = experiment: Cytotoxicity against human MDA-MB-231 cells incubated for 72 hrs by MTT assay; format: functional, cell-based; conditions: MDA-MB-231, 72 h; summary of the method: as §1
[24] = Toxicity in BALB/c nude mouse xenografted with human NCI-H1975 cells assessed as irregular spermatogenic tubules at 0.2 mg/kg administered ip, qd for 2 weeks; conditions: in vivo, 336 h
[25] = Cytotoxicity against human L02 cells incubated for 72 hrs by MTT assay; format: toxicity, cell-based; summary of the method: as §1
[26] = Stability in mouse serum measured after 8 hrs by HPLC analysis; format: ADME, cell-free
[27] = Toxicity in BALB/c nude mouse xenografted with human NCI-H1975 cells assessed as morphological change in heart at 0.2 mg/kg administered ip, qd for 2 weeks; conditions: in vivo, 336 h
NCI-H460 [28] = experiment: Induction of apoptosis in human NCI-H460 cells assessed as early apoptotic cells at 0.01 uM measured after 48 hrs by Annexin V-FITC/PI staining method (reference value: 3.46%); format: functional
[29] = Cytotoxicity against human HaCaT cells incubated for 72 hrs by MTT assay; format: toxicity, cell-based; summary of the method: as §1
[30] = Toxicity in BALB/c nude mouse xenografted with human NCI-H1975 cells assessed as decreased spermatogenic cells at 0.2 mg/kg administered ip, qd for 2 weeks; conditions: in vivo, 336 h
NCI-H460 [31] = experiment: Induction of mitochondrial membrane potential loss in human NCI-H460 cells by flow cytometric analysis; format: functional, cell-based
Summary of the method: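 Treated NCI-H460 cells suspended in 1% BSA DPBS and stained with TMRE (from a 1 mM stock) for 20 min in the dark. Cells then washed and resuspended in 1% BSA DPBS. Relative TMRE fluorescence intensity taken as the readout of membrane potential.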

[32] = Cytotoxicity against HUVEC incubated for 72 hrs by MTT assay; format: toxicity, cell-based; conditions: human, HUVEC cells; summary of the method: as §1

Which results are given for `CC(C)[C@]12O[C@H]1[C@@H]1O[C@]13[C@]1(O[C@H]1C[C@H]1C4=C(CC[C@@]13C)C(=O)OC4)[C@@H]2O` [TRIPTOLIDE]?
Activity (NCI-H460 [1]): 24.4%; Activity (NCI-H460 [2]): 3.17%; Activity (NCI-H460 [3]): 2.2%; Activity [4]: Toxic; IC50 (NCI-H1975 [5]): 2 nM; logD [6]: -0.56; IC50 (HT-29): 47 nM; Activity [7]: Toxic; Activity [8]: Non-Toxic; viability at 1 µM (NCI-H460 [9]): 25.1%; Activity (NCI-H460 [10]): 2.34%; Activity [11]: Toxic; Activity (NCI-H460 [12]): 5.7%; IC50 (NCI-H460 [13]): 14 nM; Activity [14]: Non-Toxic; IC50 (HCT-116): 46 nM; Activity (NCI-H460 [15]): Active; Activity (NCI-H460 [16]): 3.85%; Activity (NCI-H460 [17]): 42.2%; Activity (NCI-H460 [18]): 56.8%; IC50 (SW-620): 163 nM; Activity [19]: Non-Toxic; inhibition in vivo at 0.2 mg/kg (NCI-H1975 [20]): 28.6%; viability at 0.01 µM (NCI-H460 [21]): 87.8%; viability at 0.1 µM (NCI-H460 [22]): 29.5%; Activity (NCI-H460 [23]): Active; IC50 (MDA-MB-231): 51 nM; Activity [24]: Toxic; IC50 at 72 h [25]: 16 nM; Stability [26]: Unstable; Activity [27]: Non-Toxic; Activity (NCI-H460 [28]): 6.84%; IC50 at 72 h [29]: 27 nM; Activity [30]: Toxic; Activity (NCI-H460 [31]): Active; IC50 at 72 h [32]: 44 nM

For `CC(C)[C@]12O[C@H]1[C@@H]1O[C@]13[C@]1(O[C@H]1C[C@H]1C4=C(CC[C@@]13C)C(=O)OC4)[C@@H]2OC(=O)CCC(=O)O[C@H]1O[C@H](CO)[C@@H](O)[C@H](O)[C@H]1O`, which IC50 (NCI-H1975 [5]) is on record?
Its IC50 is 3420 nM.

And the IC50 (HT-29)?
The IC50 was 5370 nM.

What about the IC50 (NCI-H460 [13]) of the same compound?
The IC50 was 4080 nM.

What about the IC50 (HCT-116) of the same compound?
The IC50 was 1900 nM.

What about the IC50 (SW-620) of the same compound?
Its IC50 is 3860 nM.

And the IC50 (MDA-MB-231)?
Its IC50 is 4420 nM.

And the IC50 at 72 h [25]?
Its IC50 at 72 h is 2150 nM.

What about the IC50 at 72 h [29] of the same compound?
The IC50 at 72 h was 4300 nM.

What about the IC50 at 72 h [32] of the same compound?
Its IC50 at 72 h is 5680 nM.

For `CC(C)[C@]12O[C@H]1[C@@H]1O[C@]13[C@]1(O[C@H]1C[C@H]1C4=C(CC[C@@]13C)C(=O)OC4)[C@@H]2OC(=O)CCC(=O)OC[C@H]1OC(O)[C@H](O)[C@@H](O)[C@@H]1O` (some centres undefined), which IC50 (NCI-H1975 [5]) is on record?
The IC50 was 1140 nM.

And the IC50 (HT-29)?
Its IC50 is 4280 nM.

And the IC50 (NCI-H460 [13])?
Its IC50 is 1070 nM.

What about the IC50 (HCT-116) of the same compound?
The IC50 was 2280 nM.

What about the IC50 (SW-620) of the same compound?
Its IC50 is 5200 nM.

And the IC50 (MDA-MB-231)?
The IC50 was 6620 nM.

What about the IC50 at 72 h [25] of the same compound?
The IC50 at 72 h was 1420 nM.

What about the IC50 at 72 h [29] of the same compound?
The IC50 at 72 h was 3900 nM.

And the IC50 at 72 h [32]?
The IC50 at 72 h was 2020 nM.
